This note sets out measurements from ChEMBL document CHEMBL4411314, “Evaluation of Amides, Carbamates, Sulfonamides, and Ureas of 4-Prop-2-ynylidenecycloalkylamine as Potent, Selective, and Bioavailable Negative Allosteric Modulators of Metabotropic Glutamate Receptor 5” (J Med Chem, 2019).

Where only a bound is given, the exact number is not on record here.

Data set [1] has as its target Metabotropic glutamate receptor 1 (Rattus norvegicus, UniProt P23385). The experiment in a line: Displacement of [3H]R214127 from rat mGlu1 receptor expressed in CHO-TREx cell membranes after 30 mins by liquid scintillation spectrometric analysis.
The nature of data set [2]: Metabolic stability in human liver microsomes assessed as parent compound remaining at 0.2 mM after 30 mins in presence of NADPH by HPLC-MS/MS analysis. In kind it is ADME, Microsome. Conditions: read-out: Stability.
Data set [3] deals with CYP3A4 (Homo sapiens, UniProt P08684). In words: Metabolic stability assessed as human CYP3A4-mediated drug metabolism by measuring parent compound remaining at 0.2 mM after 30 mins in presence of NADPH by HPLC-MS/MS analysis. It is filed as ADME. Conditions: read-out: Stability.
Data set [4] deals with T1, Cytochrome P450 1A2 (Homo sapiens, UniProt P05177).
T1 sequence (P05177 whole entry): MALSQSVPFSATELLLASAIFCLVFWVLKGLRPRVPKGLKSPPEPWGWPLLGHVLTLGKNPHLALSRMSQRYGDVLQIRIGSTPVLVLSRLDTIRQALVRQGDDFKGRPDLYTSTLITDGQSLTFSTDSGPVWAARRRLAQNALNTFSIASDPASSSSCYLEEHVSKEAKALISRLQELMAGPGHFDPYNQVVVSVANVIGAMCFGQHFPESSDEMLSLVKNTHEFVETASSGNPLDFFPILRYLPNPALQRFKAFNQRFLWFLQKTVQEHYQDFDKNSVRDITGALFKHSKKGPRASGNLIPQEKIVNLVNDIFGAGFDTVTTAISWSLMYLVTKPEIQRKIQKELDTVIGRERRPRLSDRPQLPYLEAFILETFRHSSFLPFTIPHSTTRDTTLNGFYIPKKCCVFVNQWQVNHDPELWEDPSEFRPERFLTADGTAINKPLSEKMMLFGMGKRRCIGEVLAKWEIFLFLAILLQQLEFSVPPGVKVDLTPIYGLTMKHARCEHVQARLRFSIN
The experiment in a line: Inhibition of recombinant human CYP1A2 using 3-cyano-7-ethoxycoumarin as substrate preincubated for 10 mins followed by substrate addition and measured after 15 mins. It is filed as ADME.

The target of data set [5] is T2, Metabotropic glutamate receptor 5 (Homo sapiens, UniProt P41594). The experiment in a line: Negative allosteric modulation of human mGlu5 receptor expressed in CHO-TREx cell membranes assessed as reduction in quisqualate-induced Ca2+ mobilization incubated for 18 hrs and measured every 1.5 secs intervals for 60 secs by Fluo-4/AM dye-based fluorescence analysis. In kind it is functional. An outline of the steps:
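Functional Ca2+ mobilization in CHO T-REx cells carrying cloned human mGlu5 receptor; inhibition of the quisqualate-induced intracellular [Ca2+]i response measured to give IC50.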

In data set [6] the target is Cytochrome P450 3A4 (Homo sapiens, UniProt P08684). The experiment in a line: Inhibition of recombinant human CYP3A4 using 7-benzyloxy-trifluoromethylcoumarin as substrate preincubated for 10 mins followed by substrate addition and measured after 30 mins. It is filed as ADME.
A short description of data set [7]: Drug metabolism in rat liver microsomes assessed as oxidation followed by urea deethylation by HPLC-MS/MS analysis. It is filed as ADME, Microsome.
Data set [8] can be described thus: Drug metabolism in rat liver microsomes assessed as hydroxylation by HPLC-MS/MS analysis. It is filed as ADME, Microsome.
The target in data set [9] is T2, Metabotropic glutamate receptor 5. The experiment in a line: Displacement of [3H]MPEP from human mGlu5 receptor expressed in CHO-TREx cell membranes after 60 mins by liquid scintillation spectrometric analysis.
A short description of data set [10]: Metabolic stability in rat liver microsomes assessed as parent compound remaining at 0.2 mM after 30 mins in presence of NADPH by HPLC-MS/MS analysis. It is filed as ADME, Microsome. As to conditions: read-out: Stability.
The target in data set [11] is Cytochrome P450 2D6 (Homo sapiens, UniProt P10635). In words: Inhibition of recombinant human CYP2D6 using 3-[2-(N,N-diethylamino)ethyl]-7-methoxy-4-methylcoumarin as substrate preincubated for 10 mins followed by substrate addition and measured after 30 mins. In kind it is ADME.
Data set [12] is filed under the species Rattus norvegicus. The experiment in a line: Increase in threshold of bladder-filling volume in rat. Conditions: read-out: MED. It is filed as functional.

T2 sequence (P41594 whole entry): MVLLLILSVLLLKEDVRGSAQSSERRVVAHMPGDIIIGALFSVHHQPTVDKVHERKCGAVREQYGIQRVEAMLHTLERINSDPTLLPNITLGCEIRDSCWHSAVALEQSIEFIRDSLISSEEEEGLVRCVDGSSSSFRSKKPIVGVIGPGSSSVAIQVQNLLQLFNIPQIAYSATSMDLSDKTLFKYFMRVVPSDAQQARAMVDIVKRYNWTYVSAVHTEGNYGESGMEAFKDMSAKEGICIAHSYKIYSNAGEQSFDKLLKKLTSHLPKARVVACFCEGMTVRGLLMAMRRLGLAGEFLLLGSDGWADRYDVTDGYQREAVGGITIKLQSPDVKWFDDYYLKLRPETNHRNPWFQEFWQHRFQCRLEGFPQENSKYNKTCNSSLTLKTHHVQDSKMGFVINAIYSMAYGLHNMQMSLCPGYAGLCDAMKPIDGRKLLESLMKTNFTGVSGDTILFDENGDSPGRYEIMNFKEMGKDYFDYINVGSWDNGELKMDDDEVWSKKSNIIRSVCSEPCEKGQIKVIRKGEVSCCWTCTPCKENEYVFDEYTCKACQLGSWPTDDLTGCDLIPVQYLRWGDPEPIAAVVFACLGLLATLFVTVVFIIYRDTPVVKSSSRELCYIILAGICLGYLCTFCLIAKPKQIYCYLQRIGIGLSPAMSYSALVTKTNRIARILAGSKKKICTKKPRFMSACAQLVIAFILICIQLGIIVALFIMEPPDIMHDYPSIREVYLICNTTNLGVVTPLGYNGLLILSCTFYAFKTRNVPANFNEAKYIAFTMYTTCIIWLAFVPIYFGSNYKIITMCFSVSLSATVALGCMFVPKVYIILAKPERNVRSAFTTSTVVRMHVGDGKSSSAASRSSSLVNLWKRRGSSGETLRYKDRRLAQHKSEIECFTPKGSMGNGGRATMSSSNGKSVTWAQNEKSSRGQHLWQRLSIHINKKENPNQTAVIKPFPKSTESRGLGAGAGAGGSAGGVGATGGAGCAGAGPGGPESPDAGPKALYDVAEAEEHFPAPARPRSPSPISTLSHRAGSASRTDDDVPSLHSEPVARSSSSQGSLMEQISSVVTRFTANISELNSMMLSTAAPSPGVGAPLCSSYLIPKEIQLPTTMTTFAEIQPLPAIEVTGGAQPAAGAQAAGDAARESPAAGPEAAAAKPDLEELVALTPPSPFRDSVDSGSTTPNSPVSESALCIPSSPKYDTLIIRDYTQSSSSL
Chain of Cytochrome P450 2D6 (P10635 whole entry): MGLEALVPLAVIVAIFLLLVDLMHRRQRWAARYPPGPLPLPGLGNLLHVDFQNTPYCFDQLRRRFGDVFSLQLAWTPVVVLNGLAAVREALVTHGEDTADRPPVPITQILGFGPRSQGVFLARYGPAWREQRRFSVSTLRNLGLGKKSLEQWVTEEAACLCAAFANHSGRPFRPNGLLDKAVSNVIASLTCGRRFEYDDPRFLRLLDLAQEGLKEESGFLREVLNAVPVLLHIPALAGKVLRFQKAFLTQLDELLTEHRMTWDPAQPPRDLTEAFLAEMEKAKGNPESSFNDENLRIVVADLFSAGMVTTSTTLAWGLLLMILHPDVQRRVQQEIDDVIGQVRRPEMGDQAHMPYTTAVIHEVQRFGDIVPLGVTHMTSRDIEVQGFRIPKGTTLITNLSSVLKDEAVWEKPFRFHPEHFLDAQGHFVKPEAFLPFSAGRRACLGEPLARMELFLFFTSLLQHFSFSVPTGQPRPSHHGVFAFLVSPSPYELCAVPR
Chain of CYP3A4 (P08684 whole entry): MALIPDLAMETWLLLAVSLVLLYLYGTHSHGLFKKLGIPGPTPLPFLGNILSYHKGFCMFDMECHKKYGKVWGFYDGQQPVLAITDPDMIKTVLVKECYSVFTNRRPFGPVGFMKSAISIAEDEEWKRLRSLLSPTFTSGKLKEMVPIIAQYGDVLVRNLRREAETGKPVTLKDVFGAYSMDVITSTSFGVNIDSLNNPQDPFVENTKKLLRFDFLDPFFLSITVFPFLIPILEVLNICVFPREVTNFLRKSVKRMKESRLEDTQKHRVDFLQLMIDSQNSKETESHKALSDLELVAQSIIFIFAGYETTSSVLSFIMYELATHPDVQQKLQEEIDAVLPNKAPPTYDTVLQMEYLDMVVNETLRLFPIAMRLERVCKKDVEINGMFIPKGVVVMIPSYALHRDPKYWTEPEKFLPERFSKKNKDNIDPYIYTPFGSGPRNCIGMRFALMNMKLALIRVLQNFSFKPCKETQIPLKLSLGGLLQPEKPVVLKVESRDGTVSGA
Chain of Cytochrome P450 3A4 (P08684 whole entry): as above
Chain of Metabotropic glutamate receptor 1 (P23385 whole entry): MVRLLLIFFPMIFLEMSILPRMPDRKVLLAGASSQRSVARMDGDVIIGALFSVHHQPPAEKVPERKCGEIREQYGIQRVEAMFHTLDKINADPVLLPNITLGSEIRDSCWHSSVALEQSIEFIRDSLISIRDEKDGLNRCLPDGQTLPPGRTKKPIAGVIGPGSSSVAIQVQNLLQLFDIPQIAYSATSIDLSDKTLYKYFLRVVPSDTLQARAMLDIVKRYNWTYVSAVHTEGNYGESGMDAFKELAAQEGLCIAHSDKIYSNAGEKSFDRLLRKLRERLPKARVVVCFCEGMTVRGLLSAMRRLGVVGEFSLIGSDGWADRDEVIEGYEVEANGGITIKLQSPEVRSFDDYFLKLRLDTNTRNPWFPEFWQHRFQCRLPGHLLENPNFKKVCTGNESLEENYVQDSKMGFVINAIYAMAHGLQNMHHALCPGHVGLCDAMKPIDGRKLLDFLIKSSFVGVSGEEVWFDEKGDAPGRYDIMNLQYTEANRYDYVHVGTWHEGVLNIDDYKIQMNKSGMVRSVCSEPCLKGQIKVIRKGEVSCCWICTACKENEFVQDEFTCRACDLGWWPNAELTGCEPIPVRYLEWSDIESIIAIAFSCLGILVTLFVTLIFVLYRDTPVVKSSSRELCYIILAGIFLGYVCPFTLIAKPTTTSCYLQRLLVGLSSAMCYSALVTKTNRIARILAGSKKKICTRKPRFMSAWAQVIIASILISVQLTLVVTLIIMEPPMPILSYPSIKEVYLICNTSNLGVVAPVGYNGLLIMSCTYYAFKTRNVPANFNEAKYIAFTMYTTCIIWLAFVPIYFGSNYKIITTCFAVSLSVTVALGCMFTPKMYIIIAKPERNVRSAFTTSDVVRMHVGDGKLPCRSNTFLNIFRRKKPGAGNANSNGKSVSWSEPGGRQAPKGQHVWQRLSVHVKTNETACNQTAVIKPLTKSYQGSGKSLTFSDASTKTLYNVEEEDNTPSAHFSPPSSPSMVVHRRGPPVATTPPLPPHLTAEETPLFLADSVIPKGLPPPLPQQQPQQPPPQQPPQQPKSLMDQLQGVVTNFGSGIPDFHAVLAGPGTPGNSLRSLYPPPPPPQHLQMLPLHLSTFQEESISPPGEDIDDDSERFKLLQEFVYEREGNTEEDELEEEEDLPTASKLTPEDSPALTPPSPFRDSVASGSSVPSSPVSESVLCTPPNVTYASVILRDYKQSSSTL

As for `CCN(C(=O)N1CCC(=CC#Cc2cccc(C)n2)CC1)C(C)C`, the Ki in [1] was greater than 1000 nM; in [9], 2.9 nM. Moreover, the remaining at 0.5 h, 200 µM is less than 1% in data set [2], 1% in data set [3] and less than 1% in data set [10]. Moreover, the half-inhibitory concentration (IC50) in [4] was 3400 nM; in data set [5] it was 133 nM; in data set [6], 15400 nM; in data set [11] it was greater than 20000 nM. For the same compound, the Drug metabolism entry in data set [7] and in [8] was “Metabolite_Detected” in each case.
For `Cc1nc(C#Cc2ccnc(Cl)c2)c(C)n1-c1ccc(F)cc1` [BASIMGLURANT], the minimal effective dose in [12] is 0.03 mg/kg.
